Screens deposited in PubChem by several laboratories.
MEKK2 WT-MEK5: raises or lowers MEK5 binding to wildtype human MEKK2 PB1 domain; 1.1% of 290,000 active; binding response (% of control), % at 10 µM; AID 1531; Q9Y2U5; bead flow cytometry, Alexa488-MEK5 binding to MEKK2 WT; actives lie on both sides; in the data active = binding response below about 67% or above about 130%
ABCB1 inh: human ABCB1 inhibition, ABCG2 as counter-screen; inhibition, % at 6.6 µM; 0.067% of 190,000 active; AID 1326; CCRF-Adr cells, JC-1 efflux, flow cytometry; P08183; in the data active = inhibition above about 40%;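 also: 0% = vehicle and 100% = reference inhibitor; higher value means more JC-1 retained so stronger ABCB1 efflux block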
MEKK3 PB1 HTS: modulators (inhibitors or enhancers) of MEK5 binding to human MEKK3 PB1 domain; Q99759; binding response (% of control), % at 10 µM; 1.4% of 290,000 active; AID 1529; bead-based flow cytometry, Alexa488-MEK5 binding to MEKK3; actives lie on both sides; 0 = blocked by unlabeled MEK5, 100 = vehicle;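 active = binding response more than 3 SD above or below the average of its plate-row segment, actives on both sides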;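 also: Alexa488 bead fluorescence after subtracting the streptavidin-only scavenger bead signal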
ABCG2 block: human ABCG2 inhibition, ABCB1 as counter-screen. 0.1% of 190,000 active. inhibition, % at 6.6 µM. IgMXP3 cells, JC-1 efflux, flow cytometry. AID 1325;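 active = inhibition above 80%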;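 also: 0% = DMSO and 100% = nicardipine control wells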
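material = IgMXP3 (ABCG2) plus far-red-tagged CCRF-Adr (ABCB1) cells | amount = 3 million cells/mL, equal mix of both lines | also added = JC-1 transporter substrate | dosing = one concentration, 6.6 µM final | schedule = 10 min at 25 °C | measured by = flow cytometric JC-1 green MFI at 530 nm | read-out basis = percent efflux inhibition, scaled nicardipine 100% to DMSO 0%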
MEKK2 mut-MEK5: signal of MEK5 binding to mutant human MEKK2 PB1 domain; bead flow cytometry, Alexa488-MEK5 binding to MEKK2 mutant; percent response, % at 10 µM; 0.35% of 290,000 active; in the data active = percent response above about 24%, passing the limit was not always enough
WT yeast gro inh: growth inhibition of WT yeast, mitochondrial fusion screen | 2.1% of 190,000 active | inhibition, % at 10 µM | mitochondrial fusion phenotypic screen, WT strain | AID 1362; in the data active = inhibition above about 58%; tested in S. cerevisiae
MEKK2wt confirm: raises or lowers MEK5 binding to wildtype human MEKK2, retest; 2.4% of 5,900 active; binding response (% of control), % at 10 µM; AID 1892; bead flow cytometry, Alexa488-MEK5 binding to MEKK2 WT; actives lie on both sides; shares compounds with MEKK3 PB1 HTS; in the data active = binding response below about 16% or above about 210%; inactive = in between
MEKK2mut-MEK5: signal of MEK5 binding to mutant human MEKK2, retest | shares compounds with MEKK3 PB1 HTS | percent response, % at 10 µM | bead flow cytometry, Alexa488-MEK5 binding to MEKK2 mutant | 2% of 5,900 active | AID 1893; in the data active = percent response mostly above about 71%, no sharp cut-off; inactive = mostly below about 38%;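 also: higher means compound restores mutant binding toward wildtype level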
MEKK3-MEK5 inh: MEKK3-MEK5 PB1 inhibition, single concentration confirmation. shares compounds with MEKK3 PB1 HTS. bead flow cytometry, Alexa488-MEK5 binding to MEKK3; hits give low values. binding response (% of control), % at 10 µM. 1.8% of 5,900 active. AID 1894;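 active = binding response below 72% of control, or above a set upper limit, though filed actives all read lower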;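 also: 100% = DMSO only wells and 0% = binding blocked by excess unlabeled MEK5; lower values mean stronger disruption of MEK5 binding to MEKK3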
The depositor's hits bear a star; / = no result shown; ! = not active in a repeat; [ ] = remark or other dose. Rows were chosen to be rich in hits. Some 3.5% of all compounds tested hit in one or more screens of this group.

SMILES	MEKK2 WT-MEK5	ABCB1 inh	MEKK3 PB1 HTS	ABCG2 block	MEKK2 mut-MEK5	WT yeast gro inh	MEKK2wt confirm	MEKK2mut-MEK5	MEKK3-MEK5 inh
N/C(Cc1ccc([N+](=O)[O-])cc1)=N\OC(=O)c1ccc(Br)cc1	109	0	132*	6	1	22	106	5	105
Cc1cc(NC(=O)c2sc(Nc3cccc(C(F)(F)F)c3)nc2N)no1	128	-1	140*	-1	9	-5	105	8	104
Cc1cccc2sc(NC(=O)CN3C(=O)C4CC=CCC4C3=O)nc12 (stereo not drawn)	129	0	148*	9	8	-6	104	3	108
COc1ccccc1Oc1ccc(N2CC(C(=O)OCC(=O)c3ccccc3)CC2=O)cc1 (stereo not drawn)	9.0*[inhibitor]	/	6.0*[inhibitor]	/	-13	/	101	-1	101
COC(=O)c1ccc(C2C(Oc3ccccc3)C(=O)N2CCc2ccc(F)cc2)cc1 (stereo not drawn)	103	3	110	20	4	31	/	/	/
COc1ccccc1N1CSC2=C(C#N)C(c3ccc(SC)cc3)CC(=O)N2C1 (stereo not drawn)	93	-1	96	-5	-1	15	/	/	/
COc1ccc2c(c1)nc(SCC(=O)C(C)(C)C)n2C	105	0	102	1	6	13	/	/	/
COc1ccc([N+](=O)[O-])cc1/C=N/NC(=O)CNC(=O)c1cccc(F)c1	104	0	100	10	3	-23	/	/	/
CN(Cc1cc2ccccc2[nH]c1=O)S(C)(=O)=O	97	0	99	0	-3	14	/	/	/
CCCCNC(=S)N(C)/N=C/c1c(C)[nH]c2ccccc12	94	0	97	33	-1	-2	/	/	/
Cc1occc1C(=O)N1CCN(S(=O)(=O)c2ccccc2)CC1	107	/	103	/	4	/	/	/	/
C=CCS/C(N)=N\N=C\c1c(O)ccc2ccccc12	131	/	139*	/	24	/	107	5	106
CCCCCC(=O)NC(NC(=S)Nc1ccc(S(N)(=O)=O)cc1)C(Cl)(Cl)Cl (stereo not drawn)	102	0	104	-1	5	-21	/	/	/
O=C(NCc1cccs1)c1cc(-c2ccc(O)cc2)on1	55	/	46*[inhibitor]	/	-17	/	101	1	105
COc1ccc(CNC(=O)/C(C#N)=C2\N=C(NC(=O)c3cccs3)c3ccccc32)cc1	93	0	74*[inhibitor]	0	0	5	100	3	108
O=C(Nc1cc(Cl)cc(Cl)c1)c1cccc(OC(F)F)c1	172*	1	109	4	39	27	106	5	104
COc1ccc(NC(=O)C2CCC(CNS(=O)(=O)c3cccs3)CC2)cc1 (stereo not drawn)	7.0*[inhibitor]	0	5.0*[inhibitor]	23	-45	5	101	-3	99
CS(=O)(=O)N(CC(=O)NCc1ccc2c(c1)OCO2)C1CCCCC1	117	0	136*	0	1	3	105	1	106
CC(C(=O)Nc1cc([N+](=O)[O-])ccc1Cl)N1CCN(c2ccccc2O)CC1 (stereo not drawn)	102	3	132*	26	0	44	97	2	98
COc1ccccc1NC(C)C(=O)Nc1ccc(C(C)=O)cc1 (stereo not drawn)	92	0	91	11	-2	0	/	/	/
CCN(CC)c1ccc(NC(=S)Nc2ccc(F)cc2)cc1	102	0	100	-1	-2	-14	/	/	/
CCN(CC)CCOc1ncnc2c1oc1ccccc12	102	0	101	2	1	-8	/	/	/
O=C(Cn1cc(C(F)(F)F)cc(Cl)c1=O)NCc1ccccc1	103	/	99	/	-1	/	/	/	/
COc1ccc([N+](=O)[O-])cc1/C=N/NC(=O)CNC(=O)C(c1ccccc1)c1ccccc1	109	0	165*	6	1	19	99	0	99
CCCOc1cc(CN2CCCCC2)cc(C(C)=O)c1	105	0	101	9	5	9	/	/	/
SMILES	MEKK2 WT-MEK5	ABCB1 inh	MEKK3 PB1 HTS	ABCG2 block	MEKK2 mut-MEK5	WT yeast gro inh	MEKK2wt confirm	MEKK2mut-MEK5	MEKK3-MEK5 inh
CN(C)CCOC(=O)c1ccc2[nH]c3c(c2c1)CSCC3	194*	/	108	/	39	/	102	-4	104
CC(C)c1ccc(NC(=O)CSc2ncccc2C(=O)Oc2cccc([N+](=O)[O-])c2)cc1	106	1	148*	21	0	1	99	-2	97
COc1ccccc1Nc1nc(NCc2ccco2)c2ccccc2n1	177*	/	117	/	42	/	149	23	106
O=C(Nc1cccc(C(=O)O)c1)/C(=C\c1ccc2c(c1)OCO2)NC(=O)c1ccccc1Cl	97	/	99	/	-5	/	/	/	/
COc1ccc(C(C(N)=O)c2ncc(C(F)(F)F)cc2Cl)cc1 (stereo not drawn)	131	1	150*	3	7	1	106	4	105
CC1CN(C2CCN(C(=O)c3ccccc3)CC2)CC(C)O1 (stereo not drawn)	103	0	100	0	5	-8	/	/	/
CC12CN3CC(C)(CN(C1)C3c1ccc(F)cc1)C2 (stereo not drawn)	115	0	130*	0	1	14	103	-3	98
COc1ccc(OCCC(=O)NC2=NCCS2)cc1	112	-1	105	1	0	-9	/	/	/
COc1ccc(OC)c(S(=O)(=O)CC(O)COc2ccccc2Cl)c1 (stereo not drawn)	104	/	104	/	-5	/	/	/	/
CCCCOc1ccc(S(=O)(=O)Nc2cccnc2)cc1	-8.0*[inhibitor]	2	1.0*[inhibitor]	15	-23	4	100	-3	99
C(=C\c1ccc2ccccc2n1)/c1ccccc1	34*[inhibitor]	/	40*[inhibitor]	/	-12	/	100	-3	94
